# Test results taken from ChEMBL document CHEMBL1124514, “Synthesis and antiviral activity of the nucleotide analogue (S)-1-[3-hydroxy-2-(phosphonylmethoxy)propyl]cytosine” (1989).
# What was measured:
# Assay type in all cases: functional
# [1] = organism: Cavia porcellus; assay: Total score of healing period in HSV-1 cutaneous infection in guinea pig 1%HPMPC
# [2] = organism: Cavia porcellus; assay: Total score of healing period in HSV-1 cutaneous infection in guinea pig at 0.1% HPMPC
# [3] = organism: Cavia porcellus; assay: Total score of healing period in HSV-1 cutaneous infection in guinea pig at 5% HPMPC
# [4] = organism: Cavia porcellus; assay: Total score of lesion formation in HSV-1 cutaneous infection in guinea pig at 0.1% HPMPC
# [5] = organism: Cavia porcellus; assay: Total score of lesion formation in HSV-1 cutaneous infection in guinea pig at 1% HPMPC
# [6] = organism: Cavia porcellus; assay: Total score of lesion formation in HSV-1 cutaneous infection in guinea pig at 5% HPMPC
# [7] = organism: Cavia porcellus; assay: Duration of time of lesion formation in HSV-1 cutaneous infection in guinea pig at 1% HPMPC
# [8] = organism: Cavia porcellus; assay: Duration of time of lesion formation in HSV-1 cutaneous infection in guinea pig at 5% HPMPC
# [9] = organism: Cavia porcellus; assay: Mean of severity score obtained from five different individuals at 1% HPMPC
# [10] = organism: Cavia porcellus; assay: Mean of severity score obtained from five different individuals at 5% HPMPC
# [11] = organism: Cavia porcellus; assay: Duration of time of healing period in HSV-1 cutaneous infection in guinea pig at 0.1% HPMPC
# [12] = organism: Cavia porcellus; assay: Duration of time of healing period in HSV-1 cutaneous infection in guinea pig at 1% HPMPC
# [13] = organism: Cavia porcellus; assay: Duration of time of healing period in HSV-1 cutaneous infection in guinea pig at 5% HPMPC
# [14] = organism: Cavia porcellus; assay: Duration of time of lesion formation in HSV-1 cutaneous infection in guinea pig at 0.1% HPMPC
# [15] = system: Human alphaherpesvirus 1; assay: Antiviral activity of the compound, determined by plaque-reduction assay against Herpes simplex virus (HSV) type 1, BW5 strain in Vero cells; conditions: Human alphaherpesvirus 1, Vero; read-out: ID50 (the source's name)
# Method in brief: (§1)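 Plaque reduction: confluent monolayers (Vero for HSV, MRC-5 for HCMV) infected with 30-50 PFU in PBS, 1 h adsorption, then compound dilutions in EMEM with 10% fetal bovine serum; 48 h at 37 °C, 5% CO2; fixed, Carbol fuchsin stained, plaques counted. ID50 = concentration reducing plaque number by 50% versus virus control.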
# [16] = system: Human alphaherpesvirus 1; assay: Antiviral activity of the compound, determined by plaque-reduction assay against thymidine kinase deficient Herpes simplex virus type 1, Z826 strain in Vero cells; conditions: Human alphaherpesvirus 1, Vero; read-out: ID50 (the source's name); method in brief: as §1
# [17] = system: Human alphaherpesvirus 2; assay: Antiviral activity determined by plaque-reduction assay against Herpes simplex virus type 2, G strain in Vero cells; conditions: Human alphaherpesvirus 2, Vero; read-out: ID50 (the source's name); method in brief: as §1
# [18] = system: Human betaherpesvirus 5; assay: Antiviral activity determined by plaque-reduction assay against Human cytomegalovirus, AD-169 strain in MRC-5 cells; conditions: Human betaherpesvirus 5, MRC5; read-out: ID50 (the source's name); method in brief: as §1
# [19] = system: Mus musculus; assay: Mean survival time of mice was determined after intraperitoneal administration of compound at 0.1 mg/kg per day in experiment 2
# Method in brief: (§2)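 Female Swiss mice (16–18 g) infected ip with (2-6) × 10^2 PFU HSV 1 HL-34, randomized into groups of 10. Ip dosing started 3 h postinfection, twice daily for 5 consecutive days; vehicle 0.2% carboxymethylcellulose with 0.2% Tween 80 in water. Mortality followed 21 days; survival by Fisher's exact test, mean survival time by Gehan-Wilcoxon.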
# [20] = system: Mus musculus; assay: Mean survival time of mice was determined after intraperitoneal administration of compound at 1 mg/kg per day in experiment 2; method in brief: as §2
# [21] = system: Mus musculus; assay: Mean survival time of mice was determined after intraperitoneal administration of compound at 10 mg/kg per day in experiment 1; method in brief: as §2
# [22] = system: Mus musculus; assay: Mean survival time of mice was determined after intraperitoneal administration of compound at 100 mg/kg per day in experiment 1; method in brief: as §2
# [23] = system: Mus musculus; assay: Mean survival time of mice was determined after intraperitoneal administration of compound at 200 mg/kg per day in experiment 1; method in brief: as §2
# [24] = system: Mus musculus; assay: Percentage survival of mice after intraperitoneal administration of compound at 0.1 mg/kg per day in experiment 2; survival/ tested =5/10; conditions: ip; method in brief: as §2
# [25] = system: Mus musculus; assay: Percentage survival of mice after intraperitoneal administration of compound at 100 mg/kg per day in experiment 1; survival/ tested =10/10; conditions: ip; method in brief: as §2
# [26] = system: Mus musculus; assay: Percentage survival of mice after intraperitoneal administration of compound at 10 mg/kg per day in experiment 1; survival/ tested =10/10; conditions: ip; method in brief: as §2
# [27] = system: Mus musculus; assay: Percentage survival of mice after intraperitoneal administration of compound at 10 mg/kg per day in experiment 2; survival/ tested =10/10; conditions: ip; method in brief: as §2
# [28] = system: Mus musculus; assay: Percentage survival of mice after intraperitoneal administration of compound at 1 mg/kg per day in experiment 2; survival/ tested =9/10; conditions: ip; method in brief: as §2
# [29] = system: Mus musculus; assay: Percentage survival of mice after intraperitoneal administration of compound at 200 mg/kg per day in experiment 1; survival/ tested =10/10; conditions: ip; method in brief: as §2
# [30] = system: Mus musculus; assay: Mean survival time of mice was determined after intraperitoneal administration of compound at 10 mg/kg per day in experiment 2; method in brief: as §2
# [31] = organism: Cavia porcellus; assay: Mean of severity score obtained from five different individuals at 0.1% HPMPC
# [32] = organism: Cavia porcellus; assay: Total score of healing period in HSV-1 cutaneous infection in guinea pig at 5% ACV
# [33] = organism: Cavia porcellus; assay: Total score of lesion formation in HSV-1 cutaneous infection in guinea pig at 5% ACV
# [34] = organism: Cavia porcellus; assay: Duration of time of lesion formation in HSV-1 cutaneous infection in guinea pig at 5%ACV
# [35] = organism: Cavia porcellus; assay: Mean of severity score obtained from five different individuals at 5% ACV
# [36] = organism: Cavia porcellus; assay: Duration of time of healing period in HSV-1 cutaneous infection in guinea pig at 5%ACV
# [37] = system: Human alphaherpesvirus 1; assay: In vitro antiviral activity of the compound, determined by plaque-reduction assay against Herpes simplex virus (HSV) type 1, BW5 strain in Vero cells; conditions: Human alphaherpesvirus 1, Vero; read-out: ID50 (the source's name); method in brief: as §1
# [38] = system: Human alphaherpesvirus 1; assay: In vitro antiviral activity of the compound, determined by plaque-reduction assay against thymidine kinase deficient Herpes simplex virus type 1, Z826 strain in Vero cells; conditions: Human alphaherpesvirus 1, Vero; read-out: ID50 (the source's name); method in brief: as §1
# [39] = system: Human alphaherpesvirus 2; assay: In vitro antiviral activity determined by plaque-reduction assay against Herpes simplex virus type 2, G strain in Vero cells; conditions: Human alphaherpesvirus 2, Vero; read-out: ID50 (the source's name); method in brief: as §1
# [40] = system: Mus musculus; assay: Percentage survival of mice after intraperitoneal administration of compound at 100 mg/kg per day in experiment 1; survival/ tested =7/10; conditions: ip; method in brief: as §2
# [41] = system: Mus musculus; assay: Percentage survival of mice after intraperitoneal administration of compound at 200 mg/kg per day in experiment 1; survival/ tested =3/4; conditions: ip
# [42] = system: Mus musculus; assay: Percentage survival of mice after intraperitoneal administration of compound at 200 mg/kg per day in experiment 2; survival/ tested =7/9; conditions: ip; method in brief: as §2
# [43] = system: Mus musculus; assay: Percentage survival of mice after intraperitoneal administration of compound at 50 mg/kg per day in experiment 1; survival/ tested =5/10; conditions: ip; method in brief: as §2
smiles,measurement,setting,value
Nc1ccn(C[C@@H](CO)OCP(=O)(O)O)c(=O)n1.O.O [CIDOFOVIR],Total score,[1],75
same,Total score,[2],72.8
same,Total score,[3],85.4
same,Total score,[4],8.2
same,Total score,[5],7
same,Total score,[6],3
same,Duration time,[7],3.8
same,Duration time,[8],2.2
same,Severity mean,[9],1
same,Severity mean,[10],0.8
same,Duration time,[11],4.4
same,Duration time,[12],3.8
same,Duration time,[13],4.2
same,Duration time,[14],3.8
same,IC50,[15],5.4 µg/mL
same,IC50,[16],0.7 µg/mL
same,IC50,[17],2.3 µg/mL
same,IC50,[18],0.22 µg/mL
same,Mean survival time,[19],14.9 days
same,Mean survival time,[20],19.7 days
same,Mean survival time,[21],21 days
same,Mean survival time,[22],21 days
same,Mean survival time,[23],21 days
same,survival at 0.1 mg/kg/day,[24],50%
same,survival at 100 mg/kg/day,[25],100%
same,survival at 10 mg/kg/day,[26],100%
same,survival at 10 mg/kg/day,[27],100%
same,survival at 1 mg/kg/day,[28],90%
same,survival at 200 mg/kg/day,[29],100%
same,Mean survival time,[30],21 days
same,Severity mean,[31],1.4
Nc1ncnc2c1ncn2C[C@@H](CO)OCP(=O)(O)O,IC50,[15],9.3 µg/mL
same,IC50,[16],3.2 µg/mL
same,IC50,[17],25.2 µg/mL
same,IC50,[18],0.27 µg/mL
Nc1nc2c(ncn2COC(CO)CO)c(=O)[nH]1 [GANCICLOVIR],IC50,[15],0.23 µg/mL
same,IC50,[16],> 10 µg/mL
same,IC50,[17],0.94 µg/mL
same,IC50,[18],1.8 µg/mL
Nc1ccn(CCOCP(=O)(O)O)c(=O)n1,IC50,[15],> 100 µg/mL
same,IC50,[17],> 100 µg/mL
same,IC50,[18],> 2.7 µg/mL
Nc1nc2c(ncn2COCCO)c(=O)[nH]1 [ACYCLOVIR],Total score,[32],60.4
same,Total score,[33],14
same,Duration time,[34],5.4
same,Severity mean,[35],2.4
same,Duration time,[36],4.2
same,IC50,[37],0.5 µg/mL
same,IC50,[38],4.3 µg/mL
same,IC50,[39],0.3 µg/mL
same,survival at 100 mg/kg/day,[40],70%
same,survival at 200 mg/kg/day,[41],75%
same,survival at 200 mg/kg/day,[42],78%
same,survival at 50 mg/kg/day,[43],50%
